Experimental data reported in ChEMBL document CHEMBL1157379, “Transcriptional response of Candida parapsilosis following exposure to farnesol” (2007).

Key:
Format in all cases: functional
Candida parapsilosis [1] = assay: Decrease in RIA1 gene expression in Candida parapsilosis CLIB214 at 50 uM after 2 hrs by microarray based transcriptional profiling relative to control
Outline: (§1)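 Strain CLIB214 grown overnight in YPD at 30°C, diluted to A600 0.2 in fresh YPD at 30°C. After 4 h (A600 0.8), farnesol (40 mM methanol stock) added to 50 μM final, or an equal methanol volume as control; cells harvested 2 h later. RNA was accepted only with a 28S/18S ratio of 1.6–2.2. Cy3/Cy5-dCTP-labelled cDNA was made from 25 μg total RNA. Hybridisation was to duplicate-spotted 68-mer oligo arrays (3,849 genes) at 42°C for about 16 h. Six individual comparisons.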

Candida parapsilosis [2] = assay: Decrease in CGD gene ortholog accession number orf19.1608 expression in Candida parapsilosis CLIB214 at 50 uM after 2 hrs by microarray based transcriptional profiling relative to control
Outline: (§2)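 Cells in YPD at 30°C treated with 50 μM farnesol at 4 h, with a methanol control. RNA harvested 2 h later and kept only if 28S/18S ratio was 1.6–2.2 with no degradation. 25 μg total RNA oligo-dT primed and labeled with Cy3/Cy5-dCTP. Labeled cDNA hybridized about 16 h at 42°C to duplicate-spotted 68-mer oligo arrays. Six individual comparisons analyzed statistically.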

Candida parapsilosis [3] = assay: Increase in PDB1 gene expression in Candida parapsilosis CLIB214 at 50 uM after 2 hrs by microarray based transcriptional profiling relative to control
Outline: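 Strain grown overnight in YPD at 30°C, diluted to A600 0.2 in YPD at 30°C; farnesol (40 mM methanol stock) added at 4 h (A600 0.8), final 50 μM; methanol-only control. Cells collected 2 h later for RNA. Labelled cDNA from 25 μg total RNA (Cy3/Cy5-dCTP) hybridized to 68-mer oligo arrays at 42°C ~16 h; six individual comparisons analysed statistically.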

Candida parapsilosis [4] = assay: Decrease in CGD gene ortholog accession number orf19.3603 expression in Candida parapsilosis CLIB214 at 50 uM after 2 hrs by microarray based transcriptional profiling relative to control; outline: as §2
Candida parapsilosis [5] = assay: Increase in CGD gene ortholog accession number orf19.2446 expression in Candida parapsilosis CLIB214 at 50 uM after 2 hrs by microarray based transcriptional profiling relative to control; outline: as §1
Candida parapsilosis [6] = assay: Decrease in RLM1 gene expression in Candida parapsilosis CLIB214 at 50 uM after 2 hrs by microarray based transcriptional profiling relative to control; outline: as §1
Candida parapsilosis [7] = assay: Decrease in CGD gene ortholog accession number orf19.6281 expression in Candida parapsilosis CLIB214 at 50 uM after 2 hrs by microarray based transcriptional profiling relative to control; outline: as §2
Candida parapsilosis [8] = assay: Decrease in PCL7 gene expression in Candida parapsilosis CLIB214 at 50 uM after 2 hrs by microarray based transcriptional profiling relative to control; outline: as §1
Candida parapsilosis [9] = assay: Antifungal activity against Candida parapsilosis CLIB214 assessed as growth inhibition at 50 uM added after 8 hrs of bacterial growth measured after 2 hrs; details: Lodderomyces parapsilosis
Outline: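 Overnight YPD culture at 30°C diluted to A600 0.2 in YPD. Farnesol added to 50 μM final at 2, 4, 6 or 8 h of growth (A600 about 0.8 at 4 h, 2.3 at 6 h, 6 at 8 h). Growth compared with methanol controls by A600 or cell counts.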

Candida parapsilosis [10] = assay: Increase in CGD gene ortholog accession number orf19.3349 expression in Candida parapsilosis CLIB214 at 50 uM after 2 hrs by microarray based transcriptional profiling relative to control; outline: as §1

Structure (SMILES): CC(C)=CCC/C(C)=C/CC/C(C)=C/CO [FARNESOL]
- fold change (FC) (Candida parapsilosis [1]): 1.65
- fold change (FC) (Candida parapsilosis [2]): 1.62
- fold change (FC) (Candida parapsilosis [3]): 1.7
- fold change (FC) (Candida parapsilosis [4]): 1.92
- fold change (FC) (Candida parapsilosis [5]): 1.59
- fold change (FC) (Candida parapsilosis [6]): 1.6
- fold change (FC) (Candida parapsilosis [7]): 1.72
- fold change (FC) (Candida parapsilosis [8]): 1.75
- inhibition at 50 µM (Candida parapsilosis [9]): 9.5%
- fold change (FC) (Candida parapsilosis [10]): 1.78
